According to ChEMBL document CHEMBL1938239, “Novel analgesic/anti-inflammatory agents: diarylpyrrole acetic esters endowed with nitric oxide releasing properties” (J Med Chem, 2011):
Calls of active or inactive are those of the source. The calls are words filed in the database; no cut-off is given here.

Key:
[1] = molecular target: T1, Prostaglandin G/H synthase 1 (Mus musculus) (UniProt P22437); test: Inhibition of COX-1-mediated PGE2 production in arachidonic acid-stimulated mouse J774 cells at 0.1 uM incubated for 15 mins prior to arachidonic acid-challenge by radioimmunoassay; assay type: cell-based
T1 sequence (whole entry): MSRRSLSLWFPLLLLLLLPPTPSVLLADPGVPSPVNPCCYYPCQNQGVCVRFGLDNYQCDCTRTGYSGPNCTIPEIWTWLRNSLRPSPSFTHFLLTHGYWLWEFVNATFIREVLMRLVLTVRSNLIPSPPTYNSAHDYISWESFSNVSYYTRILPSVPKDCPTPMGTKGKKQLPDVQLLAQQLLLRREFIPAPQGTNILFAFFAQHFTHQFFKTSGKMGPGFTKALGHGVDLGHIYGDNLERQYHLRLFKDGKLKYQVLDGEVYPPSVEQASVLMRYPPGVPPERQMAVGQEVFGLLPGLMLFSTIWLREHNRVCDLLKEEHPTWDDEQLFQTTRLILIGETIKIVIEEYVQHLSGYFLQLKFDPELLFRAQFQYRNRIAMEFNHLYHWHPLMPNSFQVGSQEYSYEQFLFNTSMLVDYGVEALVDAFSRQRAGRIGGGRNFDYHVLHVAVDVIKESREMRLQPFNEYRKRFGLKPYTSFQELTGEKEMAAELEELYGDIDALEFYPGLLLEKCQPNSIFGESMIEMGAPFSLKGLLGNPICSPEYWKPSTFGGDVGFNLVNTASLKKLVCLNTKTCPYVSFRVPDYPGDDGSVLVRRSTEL
Summary of the method: (§1)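 J774 murine macrophages grown in DMEM with 10% FBS and allowed to adhere for 2 h at 37 °C. Where inhibition exceeded 50%, 0.01–1 μM was also tested. Supernatant PGE2 was measured by RIA as % inhibition versus control, in triplicate wells over three experiments. IC50 came from a sigmoidal variable-slope fit.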

[2] = molecular target: T1, Prostaglandin G/H synthase 1 (Mus musculus); test: Inhibition of COX-1-mediated PGE2 production in arachidonic acid-stimulated mouse J774 cells at 1 uM incubated for 15 mins prior to arachidonic acid-challenge by radioimmunoassay; assay type: cell-based; summary of the method: as §1
[3] = molecular target: T1, Prostaglandin G/H synthase 1 (Mus musculus); test: Inhibition of COX-1-mediated PGE2 production in arachidonic acid-stimulated mouse J774 cells at 10 uM incubated for 15 mins prior to arachidonic acid-challenge by radioimmunoassay; assay type: cell-based; summary of the method: as §1
[4] = molecular target: T2, Prostaglandin G/H synthase 1 (Mus musculus, UniProt P22437); test: Inhibition of COX-1-mediated PGE2 production in arachidonic acid-stimulated mouse J774 cells incubated for 15 mins prior to arachidonic acid-challenge by radioimmunoassay; assay type: cell-based
T2 sequence (P22437 whole entry): T1 sequence (whole entry)
Summary of the method: as §1, with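 “2 h at 37 °C. Cells were pretreated with compound at 10 μM for 15 min, then given 15 μM arachidonic acid for 30 min at 37” for “2 h at 37”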

J774 = test: Selectivity ratio of IC50 for COX1 in mouse J774 cells to IC50 for COX2 in mouse J774 cells; assay type: cell-based
Summary of the method: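 Ratio of J774 IC50s, COX-1 over COX-2. For COX-1, cells were pretreated with compound for 15 min, then given 15 μM arachidonic acid for 30 min at 37 °C. For COX-2, cells received E. coli LPS 10 μg/mL for 24 h with compound at 0.01–10 μM. PGE2 was measured by RIA in triplicate wells over three experiments. IC50 came from a sigmoidal fit.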

Aorta [5] = test: Vasorelaxation activity against KCl-induced contraction in isolated Wistar rat thoracic endothelium-denulated aortic rings; assay type: functional, tissue-based
Summary of the method: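 Endothelium-denuded thoracic aortic rings from male Wistar rats (250−350 g); denudation confirmed by <10% relaxation to 10 μM ACh. Rings precontracted with 30 mM KCl; compound added at 3-fold increasing concentrations, 1 nM to 10 μM. Isometric tension recorded. Emax given as % of KCl tone; pIC50 derived. Mean ± standard error of 6−10 experiments; repeated with 1 μM ODQ.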

Aorta [6] = test: Vasorelaxation activity against KCl-induced contraction in isolated Wistar rat thoracic endothelium-denulated aortic rings in the presence of guanylate cyclase inhibitor ODQ; assay type: functional, tissue-based
Summary of the method: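 Thoracic aortic rings from male Wistar rats (250–350 g), endothelium removed by rubbing; rings relaxing ≥10% to ACh 10 μM on KCl 30 mM tone were discarded. ODQ 1 μM was incubated, then rings were contracted with KCl 30 mM and given 3-fold increasing concentrations of 1 nM–10 μM.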

[7] = molecular target: T3, Prostaglandin G/H synthase 2 (Mus musculus, UniProt Q05769); test: Inhibition of COX-2-mediated PGE2 production in LPS-stimulated mouse J774 cells after 24 hrs by radioimmunoassay; assay type: cell-based
T3 sequence (Q05769 whole entry): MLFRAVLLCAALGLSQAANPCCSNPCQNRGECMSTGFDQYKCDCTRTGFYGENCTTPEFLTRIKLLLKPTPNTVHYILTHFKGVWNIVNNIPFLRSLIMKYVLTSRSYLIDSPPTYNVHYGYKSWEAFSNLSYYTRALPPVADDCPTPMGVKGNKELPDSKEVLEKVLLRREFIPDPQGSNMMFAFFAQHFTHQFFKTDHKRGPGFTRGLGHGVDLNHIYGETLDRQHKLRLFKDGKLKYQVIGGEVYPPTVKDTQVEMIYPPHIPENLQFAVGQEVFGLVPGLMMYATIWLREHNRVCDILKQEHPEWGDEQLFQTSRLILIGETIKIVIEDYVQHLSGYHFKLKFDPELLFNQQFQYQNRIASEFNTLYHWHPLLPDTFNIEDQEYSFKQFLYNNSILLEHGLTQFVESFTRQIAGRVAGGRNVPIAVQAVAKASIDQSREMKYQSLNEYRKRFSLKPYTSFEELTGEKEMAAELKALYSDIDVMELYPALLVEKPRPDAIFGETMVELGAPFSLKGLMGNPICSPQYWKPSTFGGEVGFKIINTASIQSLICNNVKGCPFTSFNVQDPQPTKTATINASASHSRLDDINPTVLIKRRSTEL

Compound | inhibition [1] [%] | inhibition [2] [%] | inhibition [3] [%] | IC50 [4] [nM] | Ratio IC50 (J774) | IC50 (Aorta [5]) [nM] | Activity (Aorta [6]) | IC50 [7] [nM] | Emax (Aorta [5]) [%]
COc1ccc(-n2c(-c3ccc(S(C)(=O)=O)cc3)cc(CC(=O)OCCO[N+](=O)[O-])c2C)cc1 | 12 | 30 | 55 | 6400 | 37.6 | 178 | inactive |  | 
CSc1ccc(-n2c(-c3ccc(S(C)(=O)=O)cc3)cc(CC(=O)O)c2C)cc1 |  |  | 45 | > 10000 | > 769 |  |  | 13 | 
Cc1c(CC(=O)OCCO)cc(-c2ccc(S(C)(=O)=O)cc2)n1-c1ccccc1 |  |  | 22 | > 10000 | > 104 |  |  | 96 | 
Cc1c(CC(=O)OCCCO[N+](=O)[O-])cc(-c2ccc(S(C)(=O)=O)cc2)n1-c1ccccc1 |  |  | 27 | > 10000 | > 238 | > 10000 | inactive | 42 | 44
CSc1ccc(-n2c(-c3ccc(S(C)(=O)=O)cc3)cc(CC(=O)OCCCO)c2C)cc1 |  |  | 36 | > 10000 | > 38.5 |  |  |  | 
Cc1c(CC(=O)OCCO[N+](=O)[O-])cc(-c2ccc(S(C)(=O)=O)cc2)n1-c1ccccc1 |  |  | 19 | > 10000 | > 233 | 1740 | inactive |  | 65
CSc1ccc(-n2c(-c3ccc(S(C)(=O)=O)cc3)cc(CC(=O)OCCO[N+](=O)[O-])c2C)cc1 |  |  | 0 | > 10000 | > 588 | 457 | inactive | 17 | 65
Cc1c(CC(=O)O)cc(-c2ccc(S(C)(=O)=O)cc2)n1-c1ccc(F)cc1 |  |  |  | > 10000 | > 20 |  |  | 500 | 
Cc1c(CC(=O)OCCO[N+](=O)[O-])cc(-c2ccc(S(C)(=O)=O)cc2)n1-c1ccc(F)cc1 |  |  | 0 | > 10000 | > 345 | 3390 | inactive | 29 | 
Cc1c(CC(=O)O)cc(-c2ccc(S(C)(=O)=O)cc2)n1-c1ccccc1 |  |  | 0 | > 10000 | > 10 |  |  |  | 
